# Laboratory results reported in ChEMBL document CHEMBL4229342, “Synthesis of novel proxyphylline derivatives with dual Anti-Candida albicans and anticancer activity” (Eur J Med Chem, 2018).
# Legend:
# [1] = test system: MCF7; test: Antiproliferative activity against human MCF7 cells assessed as cell viability at 25 uM after 72 hrs by MTT assay; assay type: functional; details: MCF7, 72 h, read-out: Activity
# In short: (§1)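 MTT viability assay in CCRF-CEM and MCF-7 cells after 72 h exposure at 25, 50, 100 and 200 µM. Results are relative to control cells without inhibitor in 0.5% DMSO. Done in triplicate; values are means ± SD of three independent experiments.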
# [2] = test system: CCRF-CEM; test: Antiproliferative activity against human CCRF-CEM cells assessed as cell viability at 50 uM after 72 hrs by MTT assay; assay type: functional; details: read-out: Activity; in short: as §1
# [3] = test system: CCRF-CEM; test: Antiproliferative activity against human CCRF-CEM cells assessed as cell viability at 25 uM after 72 hrs by MTT assay; assay type: functional; details: read-out: Activity; in short: as §1
# [4] = test system: Candida albicans; test: Growth inhibition of Candida albicans ATCC 90028 at 16 ug/ml incubated for 48 hrs at 35 degC by broth microdilution method relative to control; assay type: functional; details: ATCC 90028, 48 h, read-out: GI
# [5] = test system: CCRF-CEM; test: Antiproliferative activity against human CCRF-CEM cells assessed as cell viability at 100 uM after 72 hrs by MTT assay; assay type: functional; details: read-out: Activity; in short: as §1
# [6] = test system: Candida albicans; test: Growth inhibition of Candida albicans ATCC 90028 at 8 ug/ml incubated for 4 hrs at 35 degC by broth microdilution method relative to control; assay type: functional; details: ATCC 90028, 4 h, read-out: GI
# [7] = test system: Candida albicans; test: Growth inhibition of Candida albicans ATCC 90028 at 8 ug/ml incubated for 48 hrs at 35 degC by broth microdilution method relative to control; assay type: functional; details: ATCC 90028, 48 h, read-out: GI
# [8] = test system: CCRF-CEM; test: Antiproliferative activity against human CCRF-CEM cells assessed as cell viability at 200 uM after 72 hrs by MTT assay; assay type: functional; details: read-out: Activity; in short: as §1
# [9] = test system: Candida albicans; test: Growth inhibition of Candida albicans ATCC 90028 at 0.25 ug/ml incubated for 18 hrs at 35 degC by broth microdilution method relative to control; assay type: functional; details: ATCC 90028, 18 h, read-out: GI
# [10] = test system: Candida albicans; test: Growth inhibition of Candida albicans ATCC 90028 at 1 ug/ml incubated for 4 hrs at 35 degC by broth microdilution method relative to control; assay type: functional; details: ATCC 90028, 4 h, read-out: GI
# [11] = test system: Candida albicans; test: Growth inhibition of Candida albicans ATCC 90028 at 0.0313 ug/ml incubated for 18 hrs at 35 degC by broth microdilution method relative to control; assay type: functional; details: ATCC 90028, 18 h, read-out: GI
# [12] = test system: MCF7; test: Antiproliferative activity against human MCF7 cells assessed as cell viability at 200 uM after 72 hrs by MTT assay; assay type: functional; details: MCF7, 72 h, read-out: Activity; in short: as §1
# [13] = test system: Candida albicans; test: Growth inhibition of Candida albicans ATCC 90028 at 2 ug/ml incubated for 18 hrs at 35 degC by broth microdilution method relative to control; assay type: functional; details: ATCC 90028, 18 h, read-out: GI
# [14] = test system: Candida albicans; test: Growth inhibition of Candida albicans ATCC 90028 at 0.0625 ug/ml incubated for 18 hrs at 35 degC by broth microdilution method relative to control; assay type: functional; details: ATCC 90028, 18 h, read-out: GI
# [15] = test system: Candida albicans; test: Growth inhibition of Candida albicans ATCC 90028 at 8 ug/ml incubated for 18 hrs at 35 degC by broth microdilution method relative to control; assay type: functional; details: ATCC 90028, 18 h, read-out: GI
# [16] = test system: Candida albicans; test: Growth inhibition of Candida albicans ATCC 90028 at 0.5 ug/ml incubated for 18 hrs at 35 degC by broth microdilution method relative to control; assay type: functional; details: ATCC 90028, 18 h, read-out: GI
# [17] = test system: Vero; test: Cytotoxicity in African green monkey Vero cells incubated for 18 hrs by XTT assay; assay type: cell-based; details: Chlorocebus sabaeus
# [18] = test system: Candida albicans; test: Growth inhibition of Candida albicans ATCC 90028 at 1 ug/ml incubated for 18 hrs at 35 degC by broth microdilution method relative to control; assay type: functional; details: ATCC 90028, 18 h, read-out: GI
# [19] = test system: MCF7; test: Antiproliferative activity against human MCF7 cells assessed as cell viability at 100 uM after 72 hrs by MTT assay; assay type: functional; details: MCF7, 72 h, read-out: Activity; in short: as §1
# [20] = test system: Vero; test: Cytotoxicity in African green monkey Vero cells up to 64 ug/ml incubated for 3 to 18 hrs by XTT assay; assay type: cell-based; details: chlorocebus sabaeus
# [21] = test system: Candida albicans; test: Growth inhibition of Candida albicans ATCC 90028 at 0.125 ug/ml incubated for 18 hrs at 35 degC by broth microdilution method relative to control; assay type: functional; details: ATCC 90028, 18 h, read-out: GI
# [22] = test system: MCF7; test: Antiproliferative activity against human MCF7 cells assessed as cell viability at 50 uM after 72 hrs by MTT assay; assay type: functional; details: MCF7, 72 h, read-out: Activity; in short: as §1
# [23] = test system: Candida albicans; test: Fungicidal activity against Candida albicans ATCC 90028 assessed as drug level causing 3 fold reduction in bacterial count after 48 hrs at 35 degC; assay type: functional; details: ATCC 90028, 48 h
# [24] = test system: Candida albicans; test: Growth inhibition of Candida albicans ATCC 90028 at 0.125 ug/ml incubated for 4 hrs at 35 degC by broth microdilution method relative to control; assay type: functional; details: ATCC 90028, 4 h, read-out: GI
# [25] = test system: Candida albicans; test: Growth inhibition of Candida albicans ATCC 90028 at 0.25 ug/ml incubated for 4 hrs at 35 degC by broth microdilution method relative to control; assay type: functional; details: ATCC 90028, 4 h, read-out: GI
# [26] = test system: Candida albicans; test: Growth inhibition of Candida albicans ATCC 90028 at 4 ug/ml incubated for 18 hrs at 35 degC by broth microdilution method relative to control; assay type: functional; details: ATCC 90028, 18 h, read-out: GI
# [27] = test system: Candida albicans; test: Fungicidal activity against Candida albicans ATCC 90028 assessed as log reduction in cell viability at 16 ug/ml after 48 hrs at 35 degC; assay type: functional
# In short: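 MFC assay on C. albicans ATCC 90028 following M27-A3, at the molar equivalent of 16 µg/mL. CFU of treated cells were compared with CFU of the untreated inoculum. Activity is given as lg R = lg CFU/mL control − lg CFU/mL treated, and lg R ≥3 was defined as fungicidal. Values are means of two independent experiments.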
# [28] = test system: Candida albicans; test: Growth inhibition of Candida albicans ATCC 90028 at 0.0625 ug/ml incubated for 4 hrs at 35 degC by broth microdilution method relative to control; assay type: functional; details: ATCC 90028, 4 h, read-out: GI
# [29] = test system: Candida albicans; test: Growth inhibition of Candida albicans ATCC 90028 at 0.0313 ug/ml incubated for 4 hrs at 35 degC by broth microdilution method relative to control; assay type: functional; details: ATCC 90028, 4 h, read-out: GI
# [30] = test system: Candida albicans; test: Growth inhibition of Candida albicans ATCC 90028 at 2 ug/ml incubated for 4 hrs at 35 degC by broth microdilution method relative to control; assay type: functional; details: ATCC 90028, 4 h, read-out: GI
# [31] = test system: Candida albicans; test: Growth inhibition of Candida albicans ATCC 90028 at 16 ug/ml incubated for 18 hrs at 35 degC by broth microdilution method relative to control; assay type: functional; details: ATCC 90028, 18 h, read-out: GI
# [32] = test system: Candida albicans; test: Growth inhibition of Candida albicans ATCC 90028 at 0.5 ug/ml incubated for 4 hrs at 35 degC by broth microdilution method relative to control; assay type: functional; details: ATCC 90028, 4 h, read-out: GI
# [33] = test system: Candida albicans; test: Antifungal activity against Candida albicans ATCC 90028 assessed as reduction in cell viability after 48 hrs in absence of ergosterol by XTT assay; assay type: functional; details: ATCC 90028, 48 h
# [34] = test system: Candida albicans; test: Growth inhibition of Candida albicans ATCC 90028 at 0.625 ug/ml incubated for 18 hrs at 35 degC by broth microdilution method relative to control; assay type: functional; details: ATCC 90028, 18 h, read-out: GI
# [35] = test system: Candida albicans; test: Growth inhibition of Candida albicans ATCC 90028 at 0.625 ug/ml incubated for 48 hrs at 35 degC by broth microdilution method relative to control; assay type: functional; details: ATCC 90028, 48 h, read-out: GI
# [36] = test system: Candida albicans; test: Antifungal activity against Candida albicans ATCC 90028 assessed as reduction in cell viability at 1022.5 to 0.06 uM after 48 hrs in presence of ergosterol by XTT assay; assay type: functional; details: ATCC 90028, 48 h
# [37] = test system: Candida albicans; test: Antifungal activity against Candida albicans ATCC 90028 assessed as reduction in cell viability at 0.1 uM after 48 hrs in presence of ergosterol by XTT assay; assay type: functional
# [38] = test system: Candida albicans; test: Antifungal activity against Candida albicans ATCC 90028 assessed as reduction in cell viability at 0.3 uM after 48 hrs in absence of ergosterol by XTT assay; assay type: functional
smiles,measurement,setting,value
CC(Cn1cnc2c1c(=O)n(C)c(=O)n2C)OC(=O)N1c2ccccc2C=Cc2ccccc21 (stereo not drawn),viability at 25 µM,[1],93.4%
same,viability at 50 µM,[2],39.3%
same,viability at 25 µM,[3],52.4%
same,inhibition of growth at 16 µg/mL,[4],100%
same,viability at 100 µM,[5],23.9%
same,inhibition of growth at 8 µg/mL,[6],99.2%
same,inhibition of growth at 8 µg/mL,[7],99.2%
same,viability at 200 µM,[8],23.4%
same,inhibition of growth at 0.25 µg/mL,[9],100%
same,inhibition of growth at 1 µg/mL,[10],99.3%
same,inhibition of growth at 0.0313 µg/mL,[11],99.8%
same,viability at 200 µM,[12],76.5%
same,inhibition of growth at 2 µg/mL,[13],99.8%
same,inhibition of growth at 0.0625 µg/mL,[14],99.9%
same,inhibition of growth at 8 µg/mL,[15],99.8%
same,inhibition of growth at 0.5 µg/mL,[16],99.7%
same,IC50,[17],≥ 280 µM
same,inhibition of growth at 1 µg/mL,[18],100%
same,viability at 100 µM,[19],82.5%
same,Activity,[20],Non-Toxic
same,inhibition of growth at 0.125 µg/mL,[21],100%
same,viability at 50 µM,[22],98.8%
same,MFC,[23],35 µM
same,inhibition of growth at 0.125 µg/mL,[24],99.7%
same,inhibition of growth at 0.25 µg/mL,[25],99.2%
same,inhibition of growth at 4 µg/mL,[26],100%
same,log(activity),[27],8
same,inhibition of growth at 0.0625 µg/mL,[28],99.3%
same,inhibition of growth at 0.0313 µg/mL,[29],99.1%
same,inhibition of growth at 2 µg/mL,[30],99.4%
same,inhibition of growth at 16 µg/mL,[31],100%
same,inhibition of growth at 0.5 µg/mL,[32],99.2%
C[C@@H]1[C@H](O)[C@@H](C)/C=C/C=C/C=C/C=C/C=C/C=C/C=C/[C@H](O[C@@H]2O[C@H](C)[C@@H](O)[C@H](N)[C@@H]2O)C[C@@H]2O[C@](O)(C[C@@H](O)C[C@@H](O)[C@H](O)CC[C@@H](O)C[C@@H](O)CC(=O)O[C@H]1C)C[C@H](O)[C@H]2C(=O)O [AMPHOTERICIN B],MIC,[33],0.3 µM
same,inhibition of growth at 0.625 µg/mL,[34],100%
same,inhibition of growth at 0.625 µg/mL,[35],100%
same,MIC,[36],0.1 µM
same,Activity,[37],78.5%
same,Activity,[38],95.5%
